Values after ≈ are worked out from the molar mass of the structure shown.
Key:
Assay type in all cases: functional
Pseudomonas aeruginosa [1] = test: Antimicrobial activity against Pseudomonas aeruginosa PA14 PA3520 harboring mutation in putative periplasmic metal-binding protein by Etest method
Summary of the method: (§1)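 Etest MIC. Overnight LB cultures at 37°C were diluted in sterile 0.85% NaCl to about 1 × 10^7 CFU/ml. 100 µl was spread on Mueller-Hinton agar, one strip was placed per plate, and plates were incubated at 37°C for 18 h. Equal cell numbers were seeded per plate, and results were verified in triplicate. PA14 wild type was included in each set as a susceptibility control.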

Pseudomonas aeruginosa [2] = test: Antimicrobial activity against Pseudomonas aeruginosa PA14 PA0770 harboring rnc mutant gene by Etest method
Summary of the method: (§2)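 Overnight LB cultures (37°C) diluted in sterile 0.85% NaCl to about 1 × 10^7 CFU/ml. 100 µl spread on Mueller-Hinton agar, one Etest strip per plate, 18 h at 37°C. Ceftazidime, imipenem and meropenem tested. Wild-type PA14 plate included in each set. Each mutant verified in triplicate.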

Pseudomonas aeruginosa [3] = test: Antimicrobial activity against Pseudomonas aeruginosa PA14 PA3667 harboring mutation in putative cysteine sulfinate desulfinase by Etest method; summary of the method: as §1
Pseudomonas aeruginosa [4] = test: Antimicrobial activity against Pseudomonas aeruginosa PA14 PA14_07490/07510 harboring mutation in intergenic region by Etest method; summary of the method: as §2
Pseudomonas aeruginosa [5] = test: Antimicrobial activity against Pseudomonas aeruginosa PA14 PA2963 harboring mutation in putative aminodeoxychorismate lyase by Etest method; summary of the method: as §2
Pseudomonas aeruginosa [6] = test: Antimicrobial activity against Pseudomonas aeruginosa PA14 PA1011 harboring mutation in putative lipoprotein by Etest method; summary of the method: as §2
Pseudomonas aeruginosa [7] = test: Antimicrobial activity against Pseudomonas aeruginosa PA14 PA3721 harboring nalC mutant gene by Etest method; summary of the method: as §1
Pseudomonas aeruginosa [8] = test: Antimicrobial activity against Pseudomonas aeruginosa PA14 PA1483 harboring cycH mutant gene by Etest method; summary of the method: as §2
Pseudomonas aeruginosa [9] = test: Antimicrobial activity against Pseudomonas aeruginosa PA14 PA1195 harboring mutation in putative dimethylarginine dimethylaminohydrolase by Etest method; summary of the method: as §2
Pseudomonas aeruginosa [10] = test: Antimicrobial activity against Pseudomonas aeruginosa PA14 PA1553 harboring mutation in putative cytochrome c oxidase, cbb3 type, subunit II by Etest method; summary of the method: as §2
Pseudomonas aeruginosa [11] = test: Antimicrobial activity against Pseudomonas aeruginosa PA14 PA5003 harboring mutation in conserved hypothetical protein by Etest method; summary of the method: as §1
Pseudomonas aeruginosa [12] = test: Antimicrobial activity against Pseudomonas aeruginosa PA14 PA1348 harboring mutation in conserved hypothetical protein by Etest method; summary of the method: as §2
Pseudomonas aeruginosa [13] = test: Antimicrobial activity against Pseudomonas aeruginosa PA14 PA0401 harboring mutation in Noncatalytic dihydroorotase-like protein by Etest method; summary of the method: as §2
Pseudomonas aeruginosa [14] = test: Antimicrobial activity against Pseudomonas aeruginosa PA14 PA2128 harboring cupA1 mutant gene by Etest method; summary of the method: as §2
Pseudomonas aeruginosa [15] = test: Antimicrobial activity against Pseudomonas aeruginosa PA14 PA5366 harboring pstB mutant gene by Etest method; summary of the method: as §1
Pseudomonas aeruginosa [16] = test: Antimicrobial activity against wild type Pseudomonas aeruginosa PA14 by Etest method; summary of the method: as §1
Pseudomonas aeruginosa [17] = test: Antimicrobial activity against Pseudomonas aeruginosa PA14 PA5001 harboring mutation in conserved hypothetical protein by Etest method; summary of the method: as §1
Pseudomonas aeruginosa [18] = test: Antimicrobial activity against Pseudomonas aeruginosa PA14 PA4748 harboring tpiA mutant gene by Etest method; summary of the method: as §1
Pseudomonas aeruginosa [19] = test: Antimicrobial activity against Pseudomonas aeruginosa PA14 PA4946 harboring mutL mutant gene by Etest method; summary of the method: as §1
Pseudomonas aeruginosa [20] = test: Antimicrobial activity against Pseudomonas aeruginosa PA14 PA5002 harboring mutation in hypothetical protein by Etest method; summary of the method: as §1
Pseudomonas aeruginosa [21] = test: Antimicrobial activity against Pseudomonas aeruginosa PA14 PA5038 harboring aroB mutant gene by Etest method; summary of the method: as §1
Pseudomonas aeruginosa [22] = test: Antimicrobial activity against Pseudomonas aeruginosa PA14 PA5443 harboring uvrD mutant gene by Etest method; summary of the method: as §1
Pseudomonas aeruginosa [23] = test: Antimicrobial activity against Pseudomonas aeruginosa PA14 PA4550 harboring fimU mutant gene by Etest method; summary of the method: as §1
Pseudomonas aeruginosa [24] = test: Antimicrobial activity against Pseudomonas aeruginosa PA14 PA4269 harboring rpoC mutant gene by Etest method; summary of the method: as §1
Pseudomonas aeruginosa [25] = test: Antimicrobial activity against Pseudomonas aeruginosa PA14 PA2621 harboring clpS mutant gene by Etest method; summary of the method: as §2
Pseudomonas aeruginosa [26] = test: Antimicrobial activity against Pseudomonas aeruginosa PA14 PA14_23430 harboring mutation in putative heparinase by Etest method; summary of the method: as §2
Pseudomonas aeruginosa [27] = test: Antimicrobial activity against Pseudomonas aeruginosa PA14 PA3050 harboring pyrD mutant gene by Etest method; summary of the method: as §2
Pseudomonas aeruginosa [28] = test: Antimicrobial activity against Pseudomonas aeruginosa PA14 PA3978 harboring mutation in hypothetical protein by Etest method; summary of the method: as §1
Pseudomonas aeruginosa [29] = test: Antimicrobial activity against Pseudomonas aeruginosa PA14 PA3259 harboring mutation in conserved hypothetical protein by Etest method; summary of the method: as §1
Pseudomonas aeruginosa [30] = test: Antimicrobial activity against Pseudomonas aeruginosa PA14 PA0479 harboring mutation in putative transcriptional regulator, LysR family by Etest method; summary of the method: as §2
Pseudomonas aeruginosa [31] = test: Antimicrobial activity against Pseudomonas aeruginosa PA14 PA5288 harboring glnK mutant gene by Etest method; summary of the method: as §1
Pseudomonas aeruginosa [32] = test: Antimicrobial activity against Pseudomonas aeruginosa PA14 PA4005 harboring mutation in conserved hypothetical protein by Etest method; summary of the method: as §1
Pseudomonas aeruginosa [33] = test: Antimicrobial activity against Pseudomonas aeruginosa PA14 PA3620 harboring mutS mutant gene by Etest method; summary of the method: as §1
Pseudomonas aeruginosa [34] = test: Antimicrobial activity against Pseudomonas aeruginosa PA14 PA0420 harboring bioA mutant gene by Etest method; summary of the method: as §2
Pseudomonas aeruginosa [35] = test: Antimicrobial activity against Pseudomonas aeruginosa PA14 PA0766 harboring mucD mutant gene by Etest method; summary of the method: as §2
Pseudomonas aeruginosa [36] = test: Antimicrobial activity against Pseudomonas aeruginosa PA14 PA4459 harboring mutation in Conserved hypothetical protein by Etest method; summary of the method: as §1
Pseudomonas aeruginosa [37] = test: Antimicrobial activity against Pseudomonas aeruginosa PA14 PA14_15600 harboring mutation in conserved hypothetical protein by Etest method; summary of the method: as §2
Pseudomonas aeruginosa [38] = test: Antimicrobial activity against Pseudomonas aeruginosa PA14 PA2487 harboring mutation in hypothetical protein by Etest method; summary of the method: as §2
Pseudomonas aeruginosa [39] = test: Antimicrobial activity against Pseudomonas aeruginosa PA14 PA0958 harboring oprD mutant gene by Etest method; summary of the method: as §2
Pseudomonas aeruginosa [40] = test: Antimicrobial activity against Pseudomonas aeruginosa PA14 PA14_06490 harboring mutation in hypothetical protein by Etest method; summary of the method: as §2
Pseudomonas aeruginosa [41] = test: Antimicrobial activity against Pseudomonas aeruginosa PA14 PA14_59780 harboring rcsC mutant gene by Etest method; summary of the method: as §2
Pseudomonas aeruginosa [42] = test: Antimicrobial activity against Pseudomonas aeruginosa PA14 PA3433 harboring mutation in putative transcriptional regulator, LysR family by Etest method; summary of the method: as §1
Pseudomonas aeruginosa [43] = test: Antimicrobial activity against Pseudomonas aeruginosa PA14 PA3141 harboring wbpM mutant gene by Etest method; summary of the method: as §2
Pseudomonas aeruginosa [44] = test: Antimicrobial activity against Pseudomonas aeruginosa PA14 PA5192 harboring pckA mutant gene by Etest method; summary of the method: as §1
Pseudomonas aeruginosa [45] = test: Antimicrobial activity against Pseudomonas aeruginosa PA14 PA14_43090 harboring mutation in hypothetical protein by Etest method; summary of the method: as §2
Pseudomonas aeruginosa [46] = test: Antimicrobial activity against Pseudomonas aeruginosa PA14 PA4745 harboring nusA mutant gene by Etest method; summary of the method: as §1
Pseudomonas aeruginosa [47] = test: Antimicrobial activity against Pseudomonas aeruginosa PA14 PA0667 harboring mutation in putative metallopeptidase by Etest method; summary of the method: as §2
Pseudomonas aeruginosa [48] = test: Antimicrobial activity against Pseudomonas aeruginosa PA14 PA14_23420 harboring mutation in putative zinc-binding dehydrogenase by Etest method; summary of the method: as §2

Work on `CC(C)(O/N=C(\C(=O)N[C@@H]1C(=O)N2C(C(=O)[O-])=C(C[n+]3ccccc3)CS[C@H]12)c1csc(N)n1)C(=O)O` [CEFTAZIDIME] yielded an MIC (Pseudomonas aeruginosa [1]) of 1.5 mg/L (≈ 2.74 µM), an MIC (Pseudomonas aeruginosa [2]) of 0.5 mg/L (≈ 0.915 µM) and an MIC (Pseudomonas aeruginosa [3]) of 3 mg/L (≈ 5.49 µM). For the same molecule, the MIC (Pseudomonas aeruginosa [4]) was 0.5 mg/L (≈ 0.915 µM), the MIC (Pseudomonas aeruginosa [5]) was 0.75 mg/L (≈ 1.37 µM) and the MIC (Pseudomonas aeruginosa [6]) was 0.5 mg/L (≈ 0.915 µM). The MIC (Pseudomonas aeruginosa [7]) was 1.5 mg/L (≈ 2.74 µM), the MIC (Pseudomonas aeruginosa [8]) was 0.5 mg/L (≈ 0.915 µM) and the MIC (Pseudomonas aeruginosa [9]) was 0.5 mg/L (≈ 0.915 µM). It also gave an MIC (Pseudomonas aeruginosa [10]) of 0.75 mg/L (≈ 1.37 µM), an MIC (Pseudomonas aeruginosa [11]) of 3 mg/L (≈ 5.49 µM) and an MIC (Pseudomonas aeruginosa [12]) of 1.5 mg/L (≈ 2.74 µM). The MIC (Pseudomonas aeruginosa [13]) was 0.38 mg/L (≈ 0.695 µM), the MIC (Pseudomonas aeruginosa [14]) was 0.5 mg/L (≈ 0.915 µM) and the MIC (Pseudomonas aeruginosa [15]) was 0.75 mg/L (≈ 1.37 µM). The MIC (Pseudomonas aeruginosa [16]) was 0.75 mg/L (≈ 1.37 µM), the MIC (Pseudomonas aeruginosa [17]) was 3 mg/L (≈ 5.49 µM) and the MIC (Pseudomonas aeruginosa [18]) was 1.5 mg/L (≈ 2.74 µM). For the same molecule, the MIC (Pseudomonas aeruginosa [19]) was 1.5 mg/L (≈ 2.74 µM), the MIC (Pseudomonas aeruginosa [20]) was 1.5 mg/L (≈ 2.74 µM) and the MIC (Pseudomonas aeruginosa [21]) was 3 mg/L (≈ 5.49 µM). The MIC (Pseudomonas aeruginosa [22]) was 1.5 mg/L (≈ 2.74 µM), the MIC (Pseudomonas aeruginosa [23]) was 2 mg/L (≈ 3.66 µM) and the MIC (Pseudomonas aeruginosa [24]) was 0.5 mg/L (≈ 0.915 µM). For the same molecule, the MIC (Pseudomonas aeruginosa [25]) was 4 mg/L (≈ 7.32 µM), the MIC (Pseudomonas aeruginosa [26]) was 2 mg/L (≈ 3.66 µM) and the MIC (Pseudomonas aeruginosa [27]) was 0.5 mg/L (≈ 0.915 µM). The MIC (Pseudomonas aeruginosa [28]) was 0.75 mg/L (≈ 1.37 µM), the MIC (Pseudomonas aeruginosa [29]) was 1.5 mg/L (≈ 2.74 µM) and the MIC (Pseudomonas aeruginosa [30]) was 2 mg/L (≈ 3.66 µM). For the same molecule, the MIC (Pseudomonas aeruginosa [31]) was 0.5 mg/L (≈ 0.915 µM), the MIC (Pseudomonas aeruginosa [32]) was 0.75 mg/L (≈ 1.37 µM) and the MIC (Pseudomonas aeruginosa [33]) was 2 mg/L (≈ 3.66 µM). The MIC (Pseudomonas aeruginosa [34]) was 0.5 mg/L (≈ 0.915 µM), the MIC (Pseudomonas aeruginosa [35]) was 0.38 mg/L (≈ 0.695 µM) and the MIC (Pseudomonas aeruginosa [36]) was 1.5 mg/L (≈ 2.74 µM). It also gave an MIC (Pseudomonas aeruginosa [37]) of 1.5 mg/L (≈ 2.74 µM), an MIC (Pseudomonas aeruginosa [38]) of 2 mg/L (≈ 3.66 µM) and an MIC (Pseudomonas aeruginosa [39]) of 0.75 mg/L (≈ 1.37 µM). The MIC (Pseudomonas aeruginosa [40]) was 2 mg/L (≈ 3.66 µM), the MIC (Pseudomonas aeruginosa [41]) was 0.38 mg/L (≈ 0.695 µM) and the MIC (Pseudomonas aeruginosa [42]) was 0.5 mg/L (≈ 0.915 µM). It also gave an MIC (Pseudomonas aeruginosa [43]) of 2 mg/L (≈ 3.66 µM), an MIC (Pseudomonas aeruginosa [44]) of 0.5 mg/L (≈ 0.915 µM) and an MIC (Pseudomonas aeruginosa [45]) of 2 mg/L (≈ 3.66 µM). It also gave an MIC (Pseudomonas aeruginosa [46]) of 0.75 mg/L (≈ 1.37 µM), an MIC (Pseudomonas aeruginosa [47]) of 2 mg/L (≈ 3.66 µM) and an MIC (Pseudomonas aeruginosa [48]) of 2 mg/L (≈ 3.66 µM).

From ChEMBL document CHEMBL1687778, “Genetic determinants involved in the susceptibility of Pseudomonas aeruginosa to beta-lactam antibiotics” (2010)
